In PubChem BioAssay:
Active and inactive are the calls of the source.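 Rule for the calls, unless noted: active = GFP response above 150% of the DMSO level; inconclusive = fewer than 70 events counted for a yeast strain; inactive = the rest.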

Experiments:
[1] = RPL19A-GFP modulators, yeast TOR pathway, confirmation, cell-based, S. cerevisiae, flow cytometry, cherry picks, mother/daughter gates (AID 2270;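 active = GFP response below 50% of the DMSO control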); conditions: S. cerevisiae RPL19A-GFP strain, 3 h, at 10 µM, stronger effect = lower value, 100 = same GFP as DMSO wells
[2] = LAP4-GFP expression modulators in yeast, confirmation, cell-based, cherry picks, flow cytometry, mother/daughter gates (AID 2271;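 active = GFP response above 150% of the DMSO control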;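 note: ratio of sample to DMSO plate mean so 100% equals DMSO level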); conditions: S. cerevisiae LAP4-GFP strain, 3 h, at 10 µM, stronger effect = higher value, 100 means same as DMSO control
Outline: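 System – GFP-fusion yeast strain · Amount – 0.2 OD600 cells · Buffer or medium – SC growth medium · Dosing – single test-compound dose, 10 µM final · Schedule – 3 h treatment at 30 °C with rotation · Detection – GFP by flow cytometry · Read-out – per-gate (all, mother, daughter) GFP response vs DMSO · Benchmarks – positive rapamycin (400 ng/mL), negative DMSO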

[3] = modulators of MEP2-GFP levels in yeast, confirmation, S. cerevisiae, flow cytometry GFP, cherry picks (AID 2272;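 active = GFP response above 150% of the DMSO control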;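 note: ratio of well signal to plate DMSO mean so 100% equals DMSO level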); conditions: S. cerevisiae MEP2-GFP strain, 3 h, at 10 µM, stronger effect = higher value
[4] = AGP1-GFP expression modulators, hit retest, confirmation, cell-based, flow cytometry, S. cerevisiae, cherry picks (AID 2273);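 note: median GFP channel fluorescence over the whole cell population gate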; conditions: S. cerevisiae AGP1-GFP strain, 3 h, at 10 µM
[5] = modulators of CIT2-GFP expression in yeast, confirmation, S. cerevisiae, GFP fusion, cherry picks, mother/daughter gates (AID 2274); conditions: S. cerevisiae CIT2-GFP strain, flow cytometry, 3 h, at 10 µM, stronger effect = higher value
[6] = measured here: daughter cell gate
[7] = measured here: mother cell gate
[8] = measured here: daughter cell gate response
[9] = measured here: mother cell gate response

| SMILES | GFP response vs DMSO [1] | GFP response vs DMSO [1, 6] [%] | GFP response vs DMSO [1, 7] [%] | GFP response relative to DMSO [2] | GFP response relative to DMSO [2, 8] [%] | GFP response relative to DMSO [2, 9] [%] | GFP response vs DMSO [3] | GFP response, % of DMSO [4] | GFP response, % of DMSO [5] | GFP response, % of DMSO [5, 6] [%] | GFP response, % of DMSO [5, 7] [%] |
| --- | --- | --- | --- | --- | --- | --- | --- | --- | --- | --- | --- |
| CC(OC(=O)CSc1ccc([N+](=O)[O-])cc1)C(=O)NCc1ccccc1 (stereo unspecified) | 101% (inactive) | 101 | 101 | 99.8% (inactive) | 102 | 100 | 100% (inactive) | 98% (inactive) | 97.8% (inactive) | 96.5 | 96.6 |
| CCOC(=O)Cc1csc(NC(=O)c2sc3nc4ccc(CC)cc4cc3c2N)n1 | 98.9% (inactive) | 99.5 | 99.4 | 95.3% (inactive) | 94.4 | 97.4 | 108% (inactive) | 107% (inactive) | 98.6% (inactive) | 99.3 | 99.3 |
| Cc1cccc(C(=O)NNC(=S)NC(=O)c2ccccc2)c1 | 107% (inactive) | 110 | 105 | 122% (inactive) | 117 | 128 | 109% (inactive) | 102% (inactive) | 105% (inactive) | 116 | 99.7 |
| Cc1cc(-c2csc3nc[nH]c(=S)c23)cc(C)c1C | 96.3% (inactive) | 98.1 | 95 | 112% (inactive) | 114 | 109 | 127% (inactive) | 118% (inactive) | 106% (inactive) | 110 | 104 |
| O=C(Nc1ccccc1N1CCOCC1)c1ccc([N+](=O)[O-])o1 | 58.5% (inactive) | 82.8 | 47.8 | 128% (inactive) | 104 | 116 | 90.5% (inactive) | 87.6% (inactive) | 63.9% (inactive) | 77.5 | 55.2 |
| CC(=O)c1ccc(Sc2ccccn2)c([N+](=O)[O-])c1 | 98.4% (inactive) | 99.4 | 95.8 | 99.2% (inactive) | 99.2 | 97.2 | 102% (inactive) | 93.1% (inactive) | 101% (inactive) | 103 | 99.7 |
| CCn1c(=O)c(C(=O)Nc2ccccc2C)c(O)c2ccccc21 | 97.8% (inactive) | 98.1 | 97.9 | 102% (inactive) | 102 | 99.3 | 105% (inactive) | 96% (inactive) | 96.9% (inactive) | 99.1 | 96.1 |
| O=C(Oc1oc(-c2ccco2)nc1C=Nc1ccc(Cl)cc1)c1ccco1 | 104% (inactive) | 104 | 103 | 176% (active) | 154 | 188 | 112% (inactive) | 99.8% (inactive) | 89.7% (inactive) | 95.2 | 83.8 |
| COc1ccc(-c2nnc(NC(=O)c3ccc([N+](=O)[O-])o3)o2)c(OC)c1 | 101% (inactive) | 100 | 101 | 95.4% (inactive) | 92.8 | 96.1 | 100% (inactive) | 98% (inactive) | 105% (inactive) | 105 | 103 |
| COc1cc(OC)cc(-c2nc(-c3ccccc3OC)no2)c1 | 97.8% (inactive) | 99.3 | 95.6 | 97.7% (inactive) | 97.5 | 101 | 114% (inactive) | 108% (inactive) | 107% (inactive) | 108 | 107 |
| CC(NC(=O)C1CCC(CNS(=O)(=O)c2ccccc2)CC1)c1ccccc1 (stereo unspecified) | 101% (inactive) | 102 | 101 | 100% (inactive) | 102 | 99.5 | 104% (inactive) | 107% (inactive) | 99.3% (inactive) | 100 | 96.8 |
| CCOC(=O)C1=C(Cc2ccc(F)cc2)C(=O)c2ccccc2C1=O | 97.8% (inactive) | 99.6 | 95.8 | 101% (inactive) | 97.9 | 104 | 106% (inactive) | 92.5% (inactive) | 95% (inactive) | 96.4 | 92.1 |
| Cc1ccc(N2C(=O)c3ccccc3NC2c2ccccc2O)cc1 (stereo unspecified) | 97.2% (inactive) | 98.1 | 98.4 | 97.9% (inactive) | 96 | 96.1 | 109% (inactive) | 96.6% (inactive) | 103% (inactive) | 105 | 103 |
| O=[N+]([O-])c1ccc(N2CCN(CCO)CC2)cc1Sc1ccccn1 | 97.8% (inactive) | 99.5 | 98 | 94.1% (inactive) | 96 | 95.4 | 99.3% (inactive) | 96.1% (inactive) | 101% (inactive) | 101 | 102 |
| O=C(/C=C/c1ccc(O)cc1)c1ccc(O)cc1O | 93.7% (inactive) | 92.9 | 94.6 | 96.7% (inactive) | 97.6 | 96.1 | 102% (inactive) | 109% (inactive) | 103% (inactive) | 103 | 102 |
| COc1ccc(/C=N/Nc2nc(-c3cccnc3)nc3ccccc23)cc1OC | 100% (inactive) | 99.3 | 102 | 129% (inactive) | 130 | 129 | 137% (inactive) | 104% (inactive) | 144% (inactive) | 143 | 141 |
| Cc1c(NC2=C(Cl)C(=O)N(c3ccccc3Cl)C2=O)c(=O)n(-c2ccccc2)n1C | 94.7% (inactive) | 96.6 | 95.6 | 93.7% (inactive) | 96.6 | 94.1 | 96.6% (inactive) | 102% (inactive) | 110% (inactive) | 108 | 110 |
| O=C(NNC(=S)NC(=O)c1ccco1)c1ccc(F)cc1 | 106% (inactive) | 106 | 105 | 115% (inactive) | 115 | 114 | 115% (inactive) | 104% (inactive) | 107% (inactive) | 116 | 102 |
| C=CCNC(=O)/C(C#N)=C/c1c(N2CC(C)OC(C)C2)nc2ccccn2c1=O (stereo unspecified) | 98.8% (inactive) | 99.5 | 98.4 | 102% (inactive) | 100 | 105 | 102% (inactive) | 100% (inactive) | 96.5% (inactive) | 98.1 | 94.4 |
| O=C(O)C1CCN(S(=O)(=O)c2ccc(Oc3ccccc3)cc2)CC1 | 98% (inactive) | 98.3 | 98.8 | 97.7% (inactive) | 97.9 | 96.5 | 104% (inactive) | 96.7% (inactive) | 99.3% (inactive) | 100 | 98 |
| Cc1ccc(S(=O)(=O)N2C3C=CC(C3)C2C(=O)O)cc1 (stereo unspecified) | 96% (inactive) | 97.6 | 95.2 | 95.3% (inactive) | 96 | 94.4 | 106% (inactive) | 98.4% (inactive) | 97.2% (inactive) | 97.6 | 98.2 |
| N#Cc1cc([N+](=O)[O-])c(-n2nnc3ccccc32)c([N+](=O)[O-])c1 | 92.8% (inactive) | 94.7 | 88.8 | 172% (active) | 149 | 184 | 90.5% (inactive) | 98.2% (inactive) | 100% (inactive) | 99.2 | 93.2 |
| CCN(CC)c1ccc(/C=C/c2cccc[n+]2C)c(OC)c1 | 103% (inactive) | 103 | 105 | 113% (inactive) | 113 | 116 | 137% (inactive) | 104% (inactive) | 112% (inactive) | 113 | 111 |
| CC(=O)Oc1ccc(/C=c2\sc3ncnn3c2=O)cc1 | 100% (inactive) | 102 | 97.8 | 123% (inactive) | 122 | 125 | 101% (inactive) | 98.8% (inactive) | 100% (inactive) | 103 | 96 |
| O=C1c2ccccc2C(=O)c2c([N+](=O)[O-])ccc(O)c21 | 82.2% (inactive) | 91.2 | 74.2 | 122% (inactive) | 114 | 124 | 110% (inactive) | 106% (inactive) | 92.2% (inactive) | 93.7 | 82.8 |
| Cc1ccccc1N1C(=O)c2sc3nc4c(c(=O)n3c2C1=O)CCC4 | 96.2% (inactive) | 94.9 | 96.3 | 107% (inactive) | 107 | 110 | 99% (inactive) | 102% (inactive) | 90.1% (inactive) | 90.2 | 88.2 |
